Test results taken from ChEMBL document CHEMBL3860029, “Maximiscin Induces DNA Damage, Activates DNA Damage Response Pathways, and Has Selective Cytotoxic Activity against a Subtype of Triple-Negative Breast Cancer” (J Nat Prod, 2016).
The source made the active and inactive calls. The calls are words filed in the database; no cut-off is given here.

Legend:
[1] = Cytotoxicity against human MDA-MB-453 cells after 48 hrs by SRB assay; type: functional; details: MDA-MB-453, 48 h, read-out: LC50 (the source's name)
Outline: (§1)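 Cells grown in IMEM with 25 µg/mL gentamicin and 10% FBS at 37°C, 5% CO2, and passaged under 3 months after revival. Sulforhodamine B assay after 48 h of compound exposure, with cell density measured at time of treatment (T0). LC50 (50% cell death vs T0) interpolated by nonlinear regression. At least 3 independent experiments, each concentration in triplicate.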

[2] = Cytotoxicity against human BT549 cells after 48 hrs by SRB assay; type: functional; details: BT-549, 48 h, read-out: LC50 (the source's name)
Outline: as §1, with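 “RPMI-1640” for “IMEM”, “50” for “25”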

[3] = biological target: T1, Serine/threonine-protein kinase Chk1 (Homo sapiens) (UniProt O14757); experiment: Induction of CHK1 phosphorylation at S345-residue in human MDA-MB-468 cells at 1 uM after 4 hrs by immunoblot analysis; type: cell-based
T1 sequence (whole entry): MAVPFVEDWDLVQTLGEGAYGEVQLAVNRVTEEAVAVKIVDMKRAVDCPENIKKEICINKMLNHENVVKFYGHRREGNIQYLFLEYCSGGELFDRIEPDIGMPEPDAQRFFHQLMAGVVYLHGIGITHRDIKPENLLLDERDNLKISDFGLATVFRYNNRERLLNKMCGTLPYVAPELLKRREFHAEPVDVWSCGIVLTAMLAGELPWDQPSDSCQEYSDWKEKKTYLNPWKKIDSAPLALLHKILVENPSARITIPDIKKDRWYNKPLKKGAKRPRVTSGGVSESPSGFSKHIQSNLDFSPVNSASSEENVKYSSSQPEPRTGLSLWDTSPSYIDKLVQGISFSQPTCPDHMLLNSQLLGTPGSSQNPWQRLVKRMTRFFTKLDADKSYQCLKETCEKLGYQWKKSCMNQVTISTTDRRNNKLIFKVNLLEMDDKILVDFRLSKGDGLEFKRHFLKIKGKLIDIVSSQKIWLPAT
Outline: (§2)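 Whole-cell lysates of MDA-MB-468 cells taken after vehicle or compound treatment for the stated times. Lysis buffer held protease inhibitors, PMSF and Na3VO4. Equal protein run on SDS-PAGE, blotted to PVDF and probed for phospho-S345-Chk1, phospho-T68-Chk2 and phospho-S15-p53 alongside total proteins and β-actin. Read by near-infrared fluorescent secondaries.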

[4] = Cytotoxicity against human MDA-MB-231 cells after 48 hrs by SRB assay; type: functional; details: MDA-MB-231, 48 h, read-out: LC50 (the source's name); outline: as §1
[5] = Cell cycle arrest in human MDA-MB-468 cells assessed as accumulation at G0/G1 phase at 1 to 10 uM after 18 hrs by propidium iodide staining based FACS analysis; type: functional
Outline: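 MDA-MB-468 cells (RPMI-1640, 10% FBS, gentamicin) exposed to vehicle (DMSO) or compound for 18 h. Cells harvested and stained with Krishan's reagent (PI). DNA content read on a Muse Cell Analyzer to give phase distribution. n = 3; two-way ANOVA with Dunnett's post-hoc test.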

[6] = biological target: Cellular tumor antigen p53 (Homo sapiens) (UniProt P04637); experiment: Induction of p53 phosphorylation at serine15 in human MDA-MB-468 cells after 2 hrs at 1 uM by immunoblot analysis; type: cell-based; outline: as §2
Sequence of Cellular tumor antigen p53 (Homo sapiens) (P04637 whole entry, looked up): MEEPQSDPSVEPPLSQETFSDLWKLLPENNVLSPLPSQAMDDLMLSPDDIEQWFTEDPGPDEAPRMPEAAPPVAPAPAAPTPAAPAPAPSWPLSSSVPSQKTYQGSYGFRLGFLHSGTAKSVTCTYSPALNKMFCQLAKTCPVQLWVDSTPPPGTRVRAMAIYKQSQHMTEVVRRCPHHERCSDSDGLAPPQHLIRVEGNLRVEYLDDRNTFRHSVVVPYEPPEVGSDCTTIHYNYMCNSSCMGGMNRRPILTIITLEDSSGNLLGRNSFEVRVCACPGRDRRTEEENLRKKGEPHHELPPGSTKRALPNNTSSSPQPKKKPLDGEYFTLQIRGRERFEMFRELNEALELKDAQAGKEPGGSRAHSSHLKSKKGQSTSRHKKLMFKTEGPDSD

[7] = Cytotoxicity against human MDA-MB-468 cells after 48 hrs by SRB assay; type: functional; details: MDA-MB-468, 48 h, read-out: LC50 (the source's name)
Outline: as §1, with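 “RPMI-1640” for “IMEM”, “50” for “25”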

[8] = biological target: Cellular tumor antigen p53 (Homo sapiens) (UniProt P04637); experiment: Induction of p53 phosphorylation at serine15 in whole cell human MDA-MB-468 cell lysates at 1 uM by antibody microarray assay; type: cell-based; details: TDE = time-dependent effect
Outline: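 MDA-MB-468 whole-cell lysates, prepared as for immunoblotting after early post-treatment time points, applied to a PathScan intracellular signaling antibody array with fluorescent readout. Near-infrared signals imaged and quantified.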

[9] = Cytotoxicity against human HCC70 cells after 48 hrs by SRB assay; type: functional; details: HCC70, 48 h, read-out: LC50 (the source's name)
Outline: as §1, with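 “RPMI-1640” for “IMEM”, “50” for “25”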

[10] = system: HCC70; experiment: Selectivity ratio of LC50 for human HCC70 cells to LC50 for human MDA-MB-468 cells; type: functional
Outline: (§3)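 Both LC50s come from 48 h sulforhodamine B assays, with T0 density measured at treatment. LC50 is 50% cell death vs T0, interpolated by nonlinear regression. At least 3 independent experiments, concentrations in triplicate. MDA-MB-468, HCC70 and BT-549 were grown in RPMI-1640. MDA-MB-231 and MDA-MB-453 were grown in IMEM.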

[11] = system: MDA-MB-468; experiment: Induction of DNA double stranded break in human MDA-MB-468 cells assessed as increase in gamma-H2A.X foci at 1 to 10 uM after 18 hrs by nucblue staining based immunofluorescent microscopic analysis; type: functional, cell-based
Outline: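 MDA-MB-468 cells on glass coverslips, adhered overnight, then exposed 18 h. Paraformaldehyde fixation, blocking in 10% bovine calf serum/DPBS 20 min at room temperature, then anti-γ-H2A.X in 1% BSA/0.3% Triton X-100. Detection with Alexa Fluor 594 secondary and NucBlue nuclear counterstain at 60× objective. Two independent experiments, each concentration in duplicate.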

[12] = system: MDA-MB-468; experiment: Antitumor activity against human MDA-MB-468 cells xenografted in athymic nude mouse assessed as tumor growth inhibition at 5 mg/kg, ip administered daily for 21 days measured on day 21 post dose relative to control; type: functional, organism-based
Outline: (§4)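 Female athymic nude mice implanted s.c. bilaterally in each flank with 2 × 10^6 MDA-MB-468 cells in DPBS plus Matrigel. Dosing began at tumor volume of at least 150 mm3, with 7 or 8 tumors/group. Dose was 5 mg/kg i.p. daily for 21 days in 2.5% DMSO/2.5% Kolliphor EL in DPBS; controls untreated. Mice weighed and examined daily; calipers twice weekly; volume = length × width × height.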

[13] = system: Mus musculus; experiment: Toxicity in athymic nude mouse xenografted with human MDA-MB-468 cells assessed as weight loss at 5 mg/kg, ip administered daily for 21 days […] relative to control; type: organism-based; details: in vivo, 504 h; outline: as §4
[14] = Selectivity ratio of LC50 for human MDA-MB-231 cells to LC50 for human MDA-MB-468 cells; type: functional; outline: as §3
[15] = biological target: Serine/threonine-protein kinase Chk2 (Homo sapiens) (UniProt O96017); experiment: Induction of CHK2 phosphorylation at T68-residue in human MDA-MB-468 cells at 1 uM after 2 hrs by immunoblot analysis; type: cell-based; outline: as §2
Sequence of Serine/threonine-protein kinase Chk2 (Homo sapiens) (O96017 whole entry): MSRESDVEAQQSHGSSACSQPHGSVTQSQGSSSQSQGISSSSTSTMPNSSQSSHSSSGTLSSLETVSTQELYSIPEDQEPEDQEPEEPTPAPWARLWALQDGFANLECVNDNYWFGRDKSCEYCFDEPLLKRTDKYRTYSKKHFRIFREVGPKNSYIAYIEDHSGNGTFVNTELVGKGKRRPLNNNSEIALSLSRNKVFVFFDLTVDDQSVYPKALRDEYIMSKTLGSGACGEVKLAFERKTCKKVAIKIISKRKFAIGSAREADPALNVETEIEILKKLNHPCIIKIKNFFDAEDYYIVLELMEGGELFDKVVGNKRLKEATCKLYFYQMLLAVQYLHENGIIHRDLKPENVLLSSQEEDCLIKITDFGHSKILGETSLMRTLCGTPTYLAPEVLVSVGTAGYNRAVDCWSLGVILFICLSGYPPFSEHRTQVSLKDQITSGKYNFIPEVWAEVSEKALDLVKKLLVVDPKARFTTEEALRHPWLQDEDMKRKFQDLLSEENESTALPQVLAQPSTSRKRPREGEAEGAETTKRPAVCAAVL

[16] = Selectivity ratio of LC50 for human MDA-MB-453 cells to LC50 for human MDA-MB-468 cells; type: functional; outline: as §3
[17] = system: BT-549; experiment: Selectivity ratio of LC50 for human BT549 cells to LC50 for human MDA-MB-468 cells; type: functional; outline: as §3

| Compound | CC50 [1] | CC50 [2] | Activity [3] | CC50 [4] | Activity [5] | Activity [6] | CC50 [7] | Activity [8] | CC50 [9] | RatioLC50 [10] | Activity [11] | TGI [12] | Activity [13] | RatioLC50 [14] | Activity [15] | RatioLC50 [16] | RatioLC50 [17] |
| --- | --- | --- | --- | --- | --- | --- | --- | --- | --- | --- | --- | --- | --- | --- | --- | --- | --- |
| C=C[C@@H]1C[C@H](C)C[C@H](C)[C@H]1c1c(O)ccn(O[C@@H]2C(C(=O)OC)=C[C@@H](O)[C@@H](O)[C@H]2O)c1=O | 15000 nM | 15000 nM | Active | 60000 nM | Active | Active | 600 nM | Tde | 39000 nM | 25 - 100 | Dose-dependent effect | Active | 12% | 25 - 100 | Active | 25 - 100 | 25 - 100 |
| CC(=O)O[C@H]1C(=O)[C@@]2(C)[C@H]([C@H](OC(=O)c3ccccc3)[C@]3(O)C[C@H](OC(=O)[C@H](O)[C@@H](NC(=O)c4ccccc4)c4ccccc4)C(C)=C1C3(C)C)[C@]1(OC(C)=O)CO[C@@H]1C[C@@H]2O [PACLITAXEL] | 8.2 nM | 18 nM | – | > 62.5 nM | – | – | 9.8 nM | – | > 31.2 nM | – | – | – | – | – | – | – | – |
